ChEMBL document CHEMBL1667772 (Bioorg Med Chem Lett, 2011)
Calls of active or inactive are those of the source. The calls are words filed in the database; no cut-off is given here.

Experiments:
[1] = molecular target: T1, Bifunctional epoxide hydrolase 2 (Homo sapiens, UniProt P34913); format: cell-based, HUVEC
T1 sequence (P34913 whole entry): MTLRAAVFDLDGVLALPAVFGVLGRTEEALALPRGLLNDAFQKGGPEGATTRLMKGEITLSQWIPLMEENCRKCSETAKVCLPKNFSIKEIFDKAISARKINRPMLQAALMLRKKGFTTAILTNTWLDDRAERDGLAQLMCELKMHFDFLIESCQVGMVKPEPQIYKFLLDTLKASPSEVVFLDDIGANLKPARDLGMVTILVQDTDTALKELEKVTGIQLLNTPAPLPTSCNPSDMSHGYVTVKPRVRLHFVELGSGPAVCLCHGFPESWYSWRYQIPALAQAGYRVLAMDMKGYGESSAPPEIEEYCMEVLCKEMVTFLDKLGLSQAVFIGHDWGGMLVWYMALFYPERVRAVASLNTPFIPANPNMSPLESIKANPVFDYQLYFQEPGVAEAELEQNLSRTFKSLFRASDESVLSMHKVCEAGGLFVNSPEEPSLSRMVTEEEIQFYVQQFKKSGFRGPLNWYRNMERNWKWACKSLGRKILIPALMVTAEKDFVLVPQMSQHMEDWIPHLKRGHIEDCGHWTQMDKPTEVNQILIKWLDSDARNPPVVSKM

[2] = molecular target: Voltage-gated inwardly rectifying potassium channel KCNH2 (Homo sapiens, UniProt Q12809); assay: Inhibition of human ERG by patch clamp analysis
Method in brief: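 hERG inhibition measured by high-throughput patch clamp; percent inhibition at 30 µM.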

[3] = AUC (24 hrs) in rat at 10 mg/kg, po; format: ADME, organism-based; parameters: time < 24 hr, dose 10 mg/kg, route oral; conditions: plasma
[4] = molecular target: T1, Bifunctional epoxide hydrolase 2; assay: Inhibition of human soluble epoxide hydrolase
Cytochrome P450 1A2 = molecular target: T2, Cytochrome P450 1A2 (Homo sapiens, UniProt P05177); assay: Inhibition of CYP1A2; format: ADME
T2 sequence (P05177 whole entry): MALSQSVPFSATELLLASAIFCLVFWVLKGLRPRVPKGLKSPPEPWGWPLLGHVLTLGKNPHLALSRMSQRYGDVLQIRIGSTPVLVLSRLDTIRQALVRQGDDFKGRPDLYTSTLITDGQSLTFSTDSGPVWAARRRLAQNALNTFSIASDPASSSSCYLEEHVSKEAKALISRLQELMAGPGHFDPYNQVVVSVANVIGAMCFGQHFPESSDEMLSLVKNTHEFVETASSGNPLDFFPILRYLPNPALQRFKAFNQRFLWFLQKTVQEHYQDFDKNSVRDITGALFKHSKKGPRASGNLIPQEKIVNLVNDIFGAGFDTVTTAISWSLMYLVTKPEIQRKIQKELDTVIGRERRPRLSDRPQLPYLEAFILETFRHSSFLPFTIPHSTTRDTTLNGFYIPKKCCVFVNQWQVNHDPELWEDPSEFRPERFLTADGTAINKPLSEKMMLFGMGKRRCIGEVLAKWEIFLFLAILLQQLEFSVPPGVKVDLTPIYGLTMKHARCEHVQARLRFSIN

Cytochrome P450 2B6 = molecular target: T3, Cytochrome P450 2B6 (Homo sapiens, UniProt P20813); assay: Inhibition of CYP2B6; format: ADME
T3 sequence (P20813 whole entry): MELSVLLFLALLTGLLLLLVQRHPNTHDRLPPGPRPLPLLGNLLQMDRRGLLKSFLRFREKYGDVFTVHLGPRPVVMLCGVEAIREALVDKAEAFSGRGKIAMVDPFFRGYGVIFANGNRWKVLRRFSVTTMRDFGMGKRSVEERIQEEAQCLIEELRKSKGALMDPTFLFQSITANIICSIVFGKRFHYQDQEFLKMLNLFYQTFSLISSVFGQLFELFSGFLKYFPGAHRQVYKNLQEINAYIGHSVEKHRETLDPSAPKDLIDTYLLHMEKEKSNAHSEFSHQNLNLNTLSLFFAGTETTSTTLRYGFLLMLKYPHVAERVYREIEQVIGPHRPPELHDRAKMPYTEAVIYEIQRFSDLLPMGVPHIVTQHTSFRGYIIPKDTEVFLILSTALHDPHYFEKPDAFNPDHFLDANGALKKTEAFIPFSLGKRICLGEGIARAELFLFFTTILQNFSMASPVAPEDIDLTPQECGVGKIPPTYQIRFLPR

Cytochrome P450 2C9 = Cytochrome P450 2C9 (Homo sapiens, UniProt P11712); assay: Inhibition of CYP2C9; format: ADME
Cytochrome P450 2C19 = Cytochrome P450 2C19 (Homo sapiens, UniProt P33261); assay: Inhibition of CYP2C19; format: ADME
Cytochrome P450 3A4 = Cytochrome P450 3A4 (Homo sapiens, UniProt P08684); assay: Inhibition of CYP3A4; format: ADME
[5] = Oral bioavailability in cynomolgus monkey; format: ADME, organism-based, Macaca fascicularis; conditions: in vivo
[6] = Oral bioavailability in rat; format: ADME, organism-based; conditions: in vivo
Rattus norvegicus [7] = assay: Antihypertensive activity against spontaneously hypertensive rat assessed as decrease in mean blood pressure at 100 mg/kg, po; format: functional, organism-based; parameters: dose 100 mg/kg
Mus musculus [8] = assay: Antidiabetic activity in diet induced obese mouse assessed as reduction in maximal glucose excursion at 100 mg/kg, po BID for 4 weeks; format: functional, organism-based; parameters: dose 100 mg/kg
Method in brief: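 Male C57BL/6 mice fed 45% fat diet plus high fructose corn syrup (0.42 kcal/mL) for 6 weeks beforehand and throughout. Oral gavage BID for 12 weeks. After 4 weeks, intraperitoneal glucose 2 g/kg given 4 h post-dose.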

Rattus norvegicus [9] = assay: Antihypertensive activity against AngII-induced hypertension in telemetered rat assessed as decrease in systolic blood pressure at 50 mg/kg, po; conditions: Artery, read-out: INH
Rattus norvegicus [10] = assay: Antihypertensive activity against AngII-induced hypertension in telemetered rat assessed as decrease in diastolic blood pressure at 50 mg/kg, po; format: functional, organism-based; parameters: dose 50 mg/kg; conditions: Artery
Method in brief: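 Sprague–Dawley rats made hypertensive by continuous AngII infusion, 65 ng/min. Dosed orally twice daily as a suspension in 0.5% carboxymethylcellulose, 0.1% Tween 80. Systolic and diastolic pressure recorded continuously by telemetry and compared against vehicle control.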

Mus musculus [11] = assay: Inhibition of soluble epoxide hydrolase in diet induced obese mouse assessed as inhibition of EET hydrolysis at 100 mg/kg, po BID for 12 weeks measured 7 hrs post last dose

Voltage-gated inwardly rectifying potassium channel KCNH2, sequence (Q12809 whole entry): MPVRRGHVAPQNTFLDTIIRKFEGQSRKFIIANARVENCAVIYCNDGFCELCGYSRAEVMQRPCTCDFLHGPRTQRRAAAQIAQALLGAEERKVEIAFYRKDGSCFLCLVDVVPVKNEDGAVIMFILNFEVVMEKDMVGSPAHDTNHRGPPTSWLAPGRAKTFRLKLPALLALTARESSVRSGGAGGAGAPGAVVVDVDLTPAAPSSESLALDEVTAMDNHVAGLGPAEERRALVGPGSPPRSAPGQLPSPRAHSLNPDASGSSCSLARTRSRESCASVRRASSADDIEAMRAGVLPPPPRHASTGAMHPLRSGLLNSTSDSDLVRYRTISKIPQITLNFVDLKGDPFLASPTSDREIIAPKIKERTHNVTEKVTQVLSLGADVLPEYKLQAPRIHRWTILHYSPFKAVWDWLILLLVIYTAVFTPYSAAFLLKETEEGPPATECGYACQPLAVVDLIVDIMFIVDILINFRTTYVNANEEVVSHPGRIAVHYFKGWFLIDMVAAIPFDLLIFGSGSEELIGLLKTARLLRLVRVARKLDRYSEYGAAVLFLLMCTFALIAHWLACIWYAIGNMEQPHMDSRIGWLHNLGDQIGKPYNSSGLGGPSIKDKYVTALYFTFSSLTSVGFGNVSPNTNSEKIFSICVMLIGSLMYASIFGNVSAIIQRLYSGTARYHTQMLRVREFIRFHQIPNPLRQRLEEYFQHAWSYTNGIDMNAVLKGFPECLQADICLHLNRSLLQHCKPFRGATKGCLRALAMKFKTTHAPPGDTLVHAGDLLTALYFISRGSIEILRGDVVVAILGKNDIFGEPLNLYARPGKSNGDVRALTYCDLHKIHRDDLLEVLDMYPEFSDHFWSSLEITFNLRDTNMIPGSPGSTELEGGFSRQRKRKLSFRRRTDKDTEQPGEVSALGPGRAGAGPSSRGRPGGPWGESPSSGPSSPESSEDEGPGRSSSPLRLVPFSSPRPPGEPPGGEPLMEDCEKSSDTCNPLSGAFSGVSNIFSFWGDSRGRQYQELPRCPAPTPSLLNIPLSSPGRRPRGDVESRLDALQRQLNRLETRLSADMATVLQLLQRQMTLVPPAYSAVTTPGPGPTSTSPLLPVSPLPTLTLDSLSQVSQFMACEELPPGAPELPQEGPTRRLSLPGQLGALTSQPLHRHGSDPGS
Cytochrome P450 2C19, sequence (P33261 whole entry): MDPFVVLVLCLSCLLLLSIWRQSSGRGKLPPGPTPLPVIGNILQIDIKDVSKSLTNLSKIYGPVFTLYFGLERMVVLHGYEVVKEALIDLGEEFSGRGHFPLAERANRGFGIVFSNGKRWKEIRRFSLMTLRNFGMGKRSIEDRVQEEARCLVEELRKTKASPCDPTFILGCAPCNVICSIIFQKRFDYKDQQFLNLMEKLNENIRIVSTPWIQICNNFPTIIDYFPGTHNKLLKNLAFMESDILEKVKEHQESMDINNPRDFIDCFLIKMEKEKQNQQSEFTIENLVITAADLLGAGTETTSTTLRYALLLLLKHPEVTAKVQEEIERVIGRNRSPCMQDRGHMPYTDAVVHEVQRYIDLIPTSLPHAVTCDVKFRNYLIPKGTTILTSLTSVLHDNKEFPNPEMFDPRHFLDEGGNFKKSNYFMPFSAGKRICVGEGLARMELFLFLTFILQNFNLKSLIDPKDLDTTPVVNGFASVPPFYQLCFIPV
Cytochrome P450 3A4, sequence (P08684 whole entry): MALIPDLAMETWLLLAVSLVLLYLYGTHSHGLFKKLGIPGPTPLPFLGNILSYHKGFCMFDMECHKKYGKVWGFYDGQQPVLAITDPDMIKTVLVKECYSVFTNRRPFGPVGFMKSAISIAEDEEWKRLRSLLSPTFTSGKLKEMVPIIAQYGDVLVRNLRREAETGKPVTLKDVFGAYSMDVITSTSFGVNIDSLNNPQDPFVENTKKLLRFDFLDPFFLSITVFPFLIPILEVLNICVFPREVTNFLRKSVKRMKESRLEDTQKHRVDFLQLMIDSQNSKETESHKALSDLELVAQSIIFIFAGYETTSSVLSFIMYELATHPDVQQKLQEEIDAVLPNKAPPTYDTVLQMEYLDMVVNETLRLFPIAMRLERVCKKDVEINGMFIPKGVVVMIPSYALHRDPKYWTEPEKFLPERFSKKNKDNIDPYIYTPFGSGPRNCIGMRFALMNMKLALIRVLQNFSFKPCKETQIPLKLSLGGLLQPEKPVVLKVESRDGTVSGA
Cytochrome P450 2C9, sequence (P11712 whole entry): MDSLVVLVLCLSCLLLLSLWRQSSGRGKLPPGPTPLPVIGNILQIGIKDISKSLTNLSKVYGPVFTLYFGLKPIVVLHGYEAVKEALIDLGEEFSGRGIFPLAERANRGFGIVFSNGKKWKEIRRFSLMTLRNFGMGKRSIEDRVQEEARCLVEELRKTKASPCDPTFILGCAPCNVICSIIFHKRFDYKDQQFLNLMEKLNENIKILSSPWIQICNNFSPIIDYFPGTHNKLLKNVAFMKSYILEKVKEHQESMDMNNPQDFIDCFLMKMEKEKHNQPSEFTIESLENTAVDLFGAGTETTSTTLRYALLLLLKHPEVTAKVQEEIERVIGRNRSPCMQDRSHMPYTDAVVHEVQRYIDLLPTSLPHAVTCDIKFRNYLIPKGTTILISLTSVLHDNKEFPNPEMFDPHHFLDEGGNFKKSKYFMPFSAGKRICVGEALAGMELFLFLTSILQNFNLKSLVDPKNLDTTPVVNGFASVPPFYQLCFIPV

| Compound | IC50 [1] | AUC at 24 h [3] | IC50 [4] | inhibition (INH) [2] | also measured |
| --- | --- | --- | --- | --- | --- |
| CC(=O)N1CCC(NC(=O)NC23CC4CC(F)(CC(F)(C4)C2)C3)CC1 | – | – | 58 nM | – | – |
| CC(=O)N1CCC(NC(=O)NC2CC3(C)CCC2CC3)CC1 (stereo not given) | 300 nM | 1480 ng·h/mL | 25 nM | – | – |
| CC(=O)N1CCC(NC(=O)NC2CCCCC2)CC1 | – | – | 29 nM | – | – |
| CC(=O)N1CCC(NC(=O)NC23CC4(F)CC(F)(CC(F)(C4)C2)C3)CC1 | – | – | 120 nM | – | – |
| CC(=O)N1CCC(NC(=O)NC2CCC(C)(C)CC2)CC1 | 38 nM | – | 6 nM | 0.8% | – |
| CC(=O)N1CCC(NC(=O)NC2CCCCCC2)CC1 | 27 nM | 7840 ng·h/mL | 0.8 nM | 9% | – |
| CC(=O)N1CCC(NC(=O)NC23CC4CC(CC(C4)C2)C3)CC1 [AR9281] | – | 720 ng·h/mL | – | < 8% | inhibition (INH) (Cytochrome P450 1A2): Not Active; inhibition (INH) (Cytochrome P450 2B6): Not Active; inhibition (INH) (Cytochrome P450 2C9): Not Active; inhibition (INH) (Cytochrome P450 2C19): Not Active; inhibition (INH) (Cytochrome P450 3A4): Not Active; bioavailability [5]: 25%; bioavailability [6]: 100%; Activity (Rattus norvegicus [7]): inactive; Activity (Mus musculus [8]): Active; inhibition in vivo at 50 mg/kg (Rattus norvegicus [9]): 8%; Activity (Rattus norvegicus [10]): Active; Activity (Mus musculus [11]): Active |
| CC(=O)N1CCC(NC(=O)NC2CCC(C(C)(C)C)CC2)CC1 (stereo not given) | 270 nM | 1780 ng·h/mL | 13 nM | 7% | – |
| CC(=O)N1CCC(NC(=O)NC2C3CCC2CC3)CC1 (stereo not given) | 120 nM | – | 14 nM | – | – |

More lines, main results first:

| IC50 [1] | AUC at 24 h [3] | IC50 [4] | Compound | inhibition (INH) [2] | also measured |
| --- | --- | --- | --- | --- | --- |
| 226 nM | 19600 ng·h/mL | – | CC(=O)N1CCC(NC(=O)Nc2cccc(C(F)(F)F)c2)CC1 | 10% | – |
| – | 13100 ng·h/mL | – | CC(=O)N1CCC(NC(=O)Nc2ccc(C(F)(F)F)cc2)CC1 | – | – |
| – | 6850 ng·h/mL | – | CS(=O)(=O)N1CCC(NC(=O)Nc2ccc(C(F)(F)F)cc2)CC1 | – | – |
| 67 nM | 8320 ng·h/mL | 6.4 nM | O=C(NC1CCCCC1)NC1CCN(C(=O)c2ccccn2)CC1 | 3.4% | – |
| 3.9 nM | 640 ng·h/mL | 1.9 nM | CS(=O)(=O)N1CCC(NC(=O)NC23CC4CC(CC(C4)C2)C3)CC1 | -2.8% | – |
| 6.7 nM | 11300 ng·h/mL | – | O=C(Nc1ccc(OC(F)(F)F)cc1)NC1CCN(C(=O)c2cccnc2)CC1 | 57% | – |
| 64 nM | 7300 ng·h/mL | – | CC(C)S(=O)(=O)N1CCC(NC(=O)Nc2ccc(OC(F)(F)F)cc2)CC1 | 11% | – |
| – | – | 185 nM | CC(=O)N1CCC(NC(=O)NC2CCC(F)(F)CC2)CC1 | – | – |
| – | 5890 ng·h/mL | – | CC(C)S(=O)(=O)N1CCC(NC(=O)Nc2ccc(C(F)(F)F)cc2)CC1 | 13% | – |
